# Assay outcomes deposited in PubChem BioAssay by Broad Institute.
# CAL PDZ FP-1: blocks peptide binding to the human CAL PDZ domain; Q9HD26; purified CAL PDZ, TMR-peptide fluorescence polarization, 1 h; inhibition, % at 24.9 µM; 300,000 tested, 0.92% active; AID 602252;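 active means mean inhibition of at least 30% with at least half of replicates also reaching 30%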;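 further: 0% = DMSO neutral control and 100% = excess unlabeled competitor peptide PRC23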
# PDI inh: PDI (human) enzyme inhibition; PDI insulin aggregation turbidity, A650, 90 min; 350,000 tested, 0.052% active; inhibition, % at 10 µM; P07237; AID 588391;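 active means mean inhibition across replicates of 30% or more, whatever share of single replicates reach that level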
# RAD54 branch: RAD54 (human) branch migration inhibition; AID 602329; 360,000 tested, 0.14% active; RAD54 Holliday junction branch migration, FAM/BHQ fluorescence; inhibition, % at 10.4 µM; Q92698;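 active means mean normalized replicate activity at least 40 and at least half of replicates scoring 40 or more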;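 further: 0% = median of neutral control wells and 100% = median of positive control wells; inhibitors cause a drop in the FAM fluorescence signal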
# CAL PDZ FP-2: human CAL PDZ-peptide interaction inhibition | Q9HD26 | 330,000 tested, 0.02% active | AID 504414 | inhibition, % at 20 µM | purified CAL PDZ, TMR-peptide fluorescence polarization, 1 h;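 active means highest replicate inhibition of at least 40%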;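 further: plate controls were DMSO neutral control wells for no effect and unlabeled competitor peptide control wells for full effect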
#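 Test system: purified CerCALP PDZ construct; Compound dosing: one concentration, 20 µM compound; Also added: TMR-labelled reporter peptide T*-PRC34 bound in PDZ groove; Read-out: inhibition from polarization loss; Controls: unlabelled peptide and DMSO controls; Signal: FP readout, S and P plane fluorescence; Incubation: 1 h at RT.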
# RAD52 inh: blocks human RAD52 DNA annealing; P43351; inhibition, % at 18.7 µM; 360,000 tested, 0.46% active; recombinant RAD52 DNA annealing, FRET fluorescence;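 active means every replicate showing at least 50% inhibition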
# ERp5 block: inhibitors of human ERp5. Q15084. ERp5 insulin aggregation, absorbance 650 nm, 90 min. inhibition, % at 9.99 µM. 350,000 tested, 0.05% active;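 active means mean replicate inhibition above about 25%, with every replicate also reaching it, limit read from the data, passing the limit was not always enough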
# Target sequence (Q15084 whole entry, looked up): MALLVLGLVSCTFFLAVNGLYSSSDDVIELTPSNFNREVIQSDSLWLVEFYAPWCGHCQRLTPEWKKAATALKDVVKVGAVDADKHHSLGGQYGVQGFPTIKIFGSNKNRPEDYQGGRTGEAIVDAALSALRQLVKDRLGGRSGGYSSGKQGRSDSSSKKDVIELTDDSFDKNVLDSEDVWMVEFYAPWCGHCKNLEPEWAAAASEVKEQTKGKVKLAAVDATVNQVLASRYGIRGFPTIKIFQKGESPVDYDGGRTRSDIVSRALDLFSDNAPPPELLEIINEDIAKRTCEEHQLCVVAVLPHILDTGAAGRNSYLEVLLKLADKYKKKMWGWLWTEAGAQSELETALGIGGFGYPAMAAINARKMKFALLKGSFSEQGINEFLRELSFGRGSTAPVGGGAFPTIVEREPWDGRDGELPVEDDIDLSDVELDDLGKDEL
# Starred values were filed as active, the others as inactive; . = no result given; + = active, no number. This is a sample that favours compounds with a hit; in the whole collection about 1% have one here.
SMILES,CAL PDZ FP-1,PDI inh,RAD54 branch,CAL PDZ FP-2,RAD52 inh,ERp5 block
CCCN1C[C@@H](C)[C@@H](OC)CN(C)C(=O)c2ccc(NC(=O)c3ccc(F)cc3)cc2OC[C@H]1C,.,.,11.3,.,.,.
COCC(=O)Nc1ccc2c(c1)OC[C@H](C)NC[C@H](C)[C@@H](OC)CN(C)C2=O,.,.,.,.,9.2,1.8
C[C@@H]1CN([C@H](C)CO)C(=O)c2cccc(NC(=O)Nc3cccc4ccccc34)c2O[C@@H]1CN(C)C(=O)Nc1ccc(C(F)(F)F)cc1,.,.,2.0,.,-15.1,41.9*
CO[C@@H]1CN(C)C(=O)c2ccc(NC(=O)C3CCCC3)cc2OC[C@H](C)N(CC2CC2)C[C@H]1C,.,.,-2.7,.,13.7,2.3
COc1ccc(C(=O)Nc2cccc3nc(C)ccc23)c(OC)c1,4.5,4.5,1.3,-3.1,-7.9,-1.4
O=C(Nc1ccccn1)Nc1ccccc1[N+](=O)[O-],+,-1.4,3.2,.,-0.2,-0.6
CCC(CC)C(=O)NCCc1ccc(OC)cc1,-5.3,-1.0,.,-1.9,.,.
Cc1nc(CN(C)C(=O)C2CCC(=O)N(CCc3cccc(F)c3)C2)cs1 (centres undefined),57.1*,1.2,3.7,0.8,-32.8,0.2
Cc1ccc2[nH]c(=O)c(COC(=O)C3CCCCC3)cc2c1,+,5.1,1.3,-0.3,-7.7,8.4
COCc1nnc(NS(=O)(=O)c2c(C)cc(C)cc2C)s1,34.8*,0.9,-10.8,.,.,.
CN(C)C=Nc1ncc2c3ccccc3n(Cc3ccccc3)c2c1C#N,.,-4.2,0.1,-0.2,.,.
C[C@@H]1CCCCO[C@@H](CN(C)Cc2ccccc2)[C@@H](C)CN([C@@H](C)CO)C(=O)c2cc(NS(=O)(=O)c3ccc(Cl)cc3)ccc2O1,.,.,2.1,.,57.8*,3.2
COc1ccccc1N1CC(C)(C)C(=O)N(C(=O)c2c(F)cccc2Cl)C1=S,81.2*,9.7,-0.6,-1.1,-5.2,0.1
O=C(C[C@@H]1CC[C@@H]2[C@H](COC[C@H](O)CN2Cc2ccc(C(F)(F)F)cc2)O1)NCCc1ccccc1,.,.,2.4,.,14.5,1.7
O=C(C1CC(=O)N(c2ccc3c(c2)OCCO3)C1)N1CCN(S(=O)(=O)c2cccc(F)c2)CC1 (centres undefined),-3.4,-0.6,2.8,-0.9,-17.4,5.9
CN(/N=C/c1ccccc1Cl)c1ncc(Cl)cc1C(F)(F)F,43.6*,-6.1,8.7,0.7,-5.0,2.1
O=C(C1CCCC1)N1CCCCN2[C@H](CO)[C@H](c3ccc(-c4cccc(F)c4)cc3)[C@@H]2C1,.,.,-8.6,.,27.4,-1.7
CCOC(=O)c1cnn(-c2ccccc2)c1NC(=O)CN1CCCCC1,33.6*,-1.6,.,0.9,-2.6,1.8
COc1ccc(CC(=O)NNC(=O)CN(C)S(=O)(=O)c2ccc(Cl)cc2)cc1OC,-2.9,-9.3,-1.4,-0.3,-13.0,2.8
NC(=O)C1CCN(c2nc(-c3cccc(N)c3)cs2)CC1,3.1,5.2,4.1,0.2,.,.
COc1ccc(/C=N/N=C2/NC(=O)C(CC(=O)NC(N)=O)S2)cc1 (centres undefined),49.1*,-2.7,-15.3,0.1,-21.0,2.3
COc1ccc2oc(=O)c(C(=O)Nc3ccccc3O)cc2c1,78.4*,9.3,.,17.6,-9.0,1.4
O=C(/C=C/c1ccco1)Nc1ccc2c(c1)OCO2,60.0*,-3.6,.,.,2.7,1.2
C[C@@H]1CN([C@@H](C)CO)C(=O)c2cc(N(C)C)ccc2O[C@@H](C)CCCCO[C@H]1CN(C)Cc1ccc(C(F)(F)F)cc1,.,.,0.1,.,4.4,3.7
CCC(=O)N1[C@H](CO)[C@@H](c2ccc(/C=C/c3ccccc3)cc2)C12CN(S(C)(=O)=O)C2,.,.,.,.,-36.0,5.5
SMILES,CAL PDZ FP-1,PDI inh,RAD54 branch,CAL PDZ FP-2,RAD52 inh,ERp5 block
O=C(Cc1ccccc1)NNC1=NS(=O)(=O)c2ccccc21,1.6,2.8,-11.3,-0.2,-9.3,9.3
C[C@@H]1CCCCO[C@@H](CN(C)S(=O)(=O)c2ccc(F)cc2)[C@@H](C)CN([C@H](C)CO)C(=O)c2cc(NC(=O)Nc3ccccc3)ccc2O1,.,.,-17.5,.,.,.
O=C(Nc1ccc2c(c1)OCO2)C1CC(c2cccc(Br)c2)=NO1 (centres undefined),41.9*,-3.7,-7.1,.,-10.2,0.2
COc1ccc(CCNC(=O)CCCn2c(=O)[nH]c3cc(OC)c(OC)cc3c2=O)cc1OC,-1.2,0.0,-15.8,-1.6,.,.
O=[N+]([O-])c1ccc2c(c1)c1ccccc1n2CCO,.,5.0,5.6,-0.8,-17.0,1.8
CCOc1cc2[nH]c(=O)n(CCC(=O)NCCc3ccc(OC)c(OC)c3)c(=O)c2cc1OCC,61.6*,-5.7,2.9,-0.5,.,.
COc1ccc(NC(=O)N2CCCCN3[C@@H](CO)[C@@H](c4ccc(C#Cc5ccccc5)cc4)[C@@H]3C2)cc1,.,.,5.4,.,96.6*,-5.7
Cc1cc(C)nc(NCC(O)CNc2ccccc2C)n1 (centres undefined),62.4*,-14.8,.,-0.7,.,.
CN1CCCCN2[C@H](CO)[C@H](c3ccc(/C=C/c4ccccc4)cc3)[C@H]2C1,.,.,13.2,.,77.1*,-6.8
O=c1cc2oc3cc(O)c(O)cc3c(-c3ccccc3O)c-2cc1O,26.3,-8.5,.,46.6*,.,.
COc1ccc(NC(=O)N2CCCCN3[C@H](CO)[C@@H](c4ccc(C#Cc5ccccc5)cc4)[C@@H]3C2)cc1,.,.,3.7,.,71.2*,0.1
CCOc1cc(-c2nc(C)c(C(C)=O)n2O)ccc1OCC(=O)Nc1ccccc1,38.3*,-9.8,-10.0,-0.5,-25.0,-0.6
O=C(C1CC(=O)N(c2ccc3c(c2)OCCO3)C1)N1CCN(S(=O)(=O)c2ccc(F)cc2)CC1 (centres undefined),68.1*,7.8,16.1,-1.9,-12.2,1.4
CC(C)NC(=O)N(C)C[C@H]1OCCCC[C@@H](C)Oc2ccc(NS(=O)(=O)c3ccc(Cl)cc3)cc2C(=O)N([C@@H](C)CO)C[C@@H]1C,.,.,-6.0,.,4.0,-0.1
CCOC(=O)c1cnc2c(CC)cccc2c1NCCN1CCOCC1,9.2,6.6,10.5,-0.6,2.1,0.8
CC(Cl)C(=O)N1c2ccccc2CCc2ccccc21 (centres undefined),-3.7,-0.1,4.4,-0.2,-10.1,0.1
O=C(NC(C(=O)c1ccccc1)c1ccccc1)c1ccccc1 (centres undefined),38.3*,8.4,3.8,-0.1,0.0,-5.7
CC(C)N1CCc2c(sc(NC(=O)c3ccc(S(=O)(=O)N4CCOCC4)cc3)c2C(N)=O)C1,0.2,.,21.0,-1.7,-244.2,-6.3
CC(C)(C)CN1CCNC(=O)C1CC(=O)NCCN1CCCc2ccccc21 (centres undefined),55.2*,-2.4,.,0.2,-29.8,-0.7
